System: HEK-293T
Assay: Multiplex assay against HEK293T;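 as to Population Tubulin-Different-Phenotype (%): share of the cells with healthy nuclei that show this phenotype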
Type: toxicity, cell-based
Details: human
Outline: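 Compound was added to live cells that had been stained at seeding with Hoechst33342, BioTracker Green Microtubule Cytoskeleton Dye, MitoTracker Red and Annexin V Alexa Fluor 680, and imaging followed on a CQ1 microscope at 37°C and 5% CO2. CellPathfinder machine-learning gating divided cells into Hoechst high-intensity objects or normal cells, normal cells into healthy, pyknosed or fragmented nuclei, and pyknosed cells into mitotic or apoptotic. Tubulin, mitochondrial-mass and membrane-permeability phenotypes are per cents of healthy-nucleus cells.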

[1] = 12 h, 1 µM, compound concentration 1 uM, replicate 1
[2] = 12 h, 1 µM, compound concentration 1 uM, replicate 2
[3] = 12 h, 10 µM, compound concentration 10 uM, replicate 1
[4] = 12 h, 10 µM, compound concentration 10 uM, replicate 2
[5] = 24 h, 1 µM, compound concentration 1 uM, replicate 1
[6] = 24 h, 1 µM, compound concentration 1 uM, replicate 2
[7] = 24 h, 10 µM, compound concentration 10 uM, replicate 1
[8] = 24 h, 10 µM, compound concentration 10 uM, replicate 2
[9] = 48 h, 1 µM, compound concentration 1 uM, replicate 1
[10] = 48 h, 1 µM, compound concentration 1 uM, replicate 2
[11] = 48 h, 10 µM, compound concentration 10 uM, replicate 1
[12] = 48 h, 10 µM, compound concentration 10 uM, replicate 2

CN(c1cc(C(F)(F)F)nc(OCCC(=O)O)n1)c1cccc2c1CCC2
Population Apoptotic (%) [1]: 44%
Population Fragmented Nuclei (%) [1]: 21%
Population Healthy Nuclei (%) [1]: 34%
Population Hoechst High Intensity Objects (%) [1]: 14%
Population Membrane Permeable-Phenotype (%) [1]: 3%
Population Mitochondria Different-Phenotype (%) [1]: 67%
Population Mitotic Cells (%) [1]: 55%
Population Normal (%) [1]: 85%
Population Pyknosed Nuclei (%) [1]: 44%
Population Tubulin-Different-Phenotype (%) [1]: 29%
Total Cell Count [1]: 189
Population Apoptotic (%) [2]: 12%
Population Fragmented Nuclei (%) [2]: 4%
Population Healthy Nuclei (%) [2]: 49%
Population Hoechst High Intensity Objects (%) [2]: 4%
Population Membrane Permeable-Phenotype (%) [2]: 8%
Population Mitochondria Different-Phenotype (%) [2]: 15%
Population Mitotic Cells (%) [2]: 87%
Population Normal (%) [2]: 95%
Population Pyknosed Nuclei (%) [2]: 46%
Population Tubulin-Different-Phenotype (%) [2]: 14%
Total Cell Count [2]: 193
Population Apoptotic (%) [3]: 37%
Population Healthy Nuclei (%) [3]: 49%
Population Hoechst High Intensity Objects (%) [3]: 16%
Population Membrane Permeable-Phenotype (%) [3]: 1%
Population Mitochondria Different-Phenotype (%) [3]: 69%
Population Mitotic Cells (%) [3]: 62%
Population Normal (%) [3]: 83%
Population Pyknosed Nuclei (%) [3]: 41%
Population Tubulin-Different-Phenotype (%) [3]: 28%
Total Cell Count [3]: 223
Population Apoptotic (%) [4]: 8%
Population Fragmented Nuclei (%) [4]: 8%
Population Healthy Nuclei (%) [4]: 42%
Population Hoechst High Intensity Objects (%) [4]: 2%
Population Membrane Permeable-Phenotype (%) [4]: 6%
Population Mitochondria Different-Phenotype (%) [4]: 14%
Population Mitotic Cells (%) [4]: 91%
Population Normal (%) [4]: 97%
Population Pyknosed Nuclei (%) [4]: 49%
Population Tubulin-Different-Phenotype (%) [4]: 9%
Total Cell Count [4]: 233
Population Apoptotic (%) [5]: 34%
Population Fragmented Nuclei (%) [5]: 18%
Population Healthy Nuclei (%) [5]: 30%
Population Hoechst High Intensity Objects (%) [5]: 11%
Population Membrane Permeable-Phenotype (%) [5]: 1%
Population Mitochondria Different-Phenotype (%) [5]: 53%
Population Mitotic Cells (%) [5]: 65%
Population Normal (%) [5]: 88%
Population Pyknosed Nuclei (%) [5]: 51%
Population Tubulin-Different-Phenotype (%) [5]: 32%
Total Cell Count [5]: 193
Population Apoptotic (%) [6]: 21%
Population Fragmented Nuclei (%) [6]: 8%
Population Healthy Nuclei (%) [6]: 65%
Population Hoechst High Intensity Objects (%) [6]: 4%
Population Membrane Permeable-Phenotype (%) [6]: 10%
Population Mitochondria Different-Phenotype (%) [6]: 13%
Population Mitotic Cells (%) [6]: 78%
Population Normal (%) [6]: 95%
Population Pyknosed Nuclei (%) [6]: 25%
Population Tubulin-Different-Phenotype (%) [6]: 28%
Total Cell Count [6]: 250
Population Apoptotic (%) [7]: 33%
Population Fragmented Nuclei (%) [7]: 12%
Population Healthy Nuclei (%) [7]: 50%
Population Hoechst High Intensity Objects (%) [7]: 11%
Population Membrane Permeable-Phenotype (%) [7]: 4%
Population Mitochondria Different-Phenotype (%) [7]: 37%
Population Mitotic Cells (%) [7]: 66%
Population Normal (%) [7]: 88%
Population Pyknosed Nuclei (%) [7]: 37%
Population Tubulin-Different-Phenotype (%) [7]: 22%
Total Cell Count [7]: 256
Population Apoptotic (%) [8]: 9%
Population Fragmented Nuclei (%) [8]: 2%
Population Healthy Nuclei (%) [8]: 68%
Population Hoechst High Intensity Objects (%) [8]: 3%
Population Membrane Permeable-Phenotype (%) [8]: 3%
Population Mitochondria Different-Phenotype (%) [8]: 11%
Population Mitotic Cells (%) [8]: 90%
Population Normal (%) [8]: 96%
Population Pyknosed Nuclei (%) [8]: 29%
Population Tubulin-Different-Phenotype (%) [8]: 19%
Total Cell Count [8]: 291
Population Apoptotic (%) [9]: 45%
Population Fragmented Nuclei (%) [9]: 21%
Population Healthy Nuclei (%) [9]: 36%
Population Hoechst High Intensity Objects (%) [9]: 16%
Population Membrane Permeable-Phenotype (%) [9]: 1%
Population Mitochondria Different-Phenotype (%) [9]: 22%
Population Mitotic Cells (%) [9]: 54%
Population Normal (%) [9]: 83%
Population Pyknosed Nuclei (%) [9]: 41%
Population Tubulin-Different-Phenotype (%) [9]: 24%
Total Cell Count [9]: 228
Population Apoptotic (%) [10]: 7%
Population Fragmented Nuclei (%) [10]: 7%
Population Healthy Nuclei (%) [10]: 84%
Population Hoechst High Intensity Objects (%) [10]: 3%
Population Membrane Permeable-Phenotype (%) [10]: 10%
Population Mitochondria Different-Phenotype (%) [10]: 4%
Population Mitotic Cells (%) [10]: 92%
Population Normal (%) [10]: 96%
Population Pyknosed Nuclei (%) [10]: 8%
Population Tubulin-Different-Phenotype (%) [10]: 21%
Total Cell Count [10]: 472
Population Apoptotic (%) [11]: 36%
Population Fragmented Nuclei (%) [11]: 15%
Population Healthy Nuclei (%) [11]: 56%
Population Hoechst High Intensity Objects (%) [11]: 6%
Population Membrane Permeable-Phenotype (%) [11]: 1%
Population Mitochondria Different-Phenotype (%) [11]: 14%
Population Mitotic Cells (%) [11]: 63%
Population Normal (%) [11]: 93%
Population Pyknosed Nuclei (%) [11]: 27%
Population Tubulin-Different-Phenotype (%) [11]: 11%
Total Cell Count [11]: 351
Population Apoptotic (%) [12]: 10%
Population Fragmented Nuclei (%) [12]: 5%
Population Healthy Nuclei (%) [12]: 83%
Population Hoechst High Intensity Objects (%) [12]: 2%
Population Membrane Permeable-Phenotype (%) [12]: 4%
Population Mitochondria Different-Phenotype (%) [12]: 3%
Population Mitotic Cells (%) [12]: 89%
Population Normal (%) [12]: 97%
Population Pyknosed Nuclei (%) [12]: 11%
Population Tubulin-Different-Phenotype (%) [12]: 12%
Total Cell Count [12]: 593

From ChEMBL document CHEMBL4689842, “EUbOPEN Chemogenomics Library wave 1” (2021)
